Measurements reported in ChEMBL document CHEMBL4130626, “α-Arylidene Diacylglycerol-Lactones (DAG-Lactones) as Selective Ras Guanine-Releasing Protein 3 (RasGRP3) Ligands” (J Med Chem, 2018).
Active and inactive are the calls of the source. The calls are words filed in the database; no cut-off is given here.

Columns and labels:
[1] = target: T1, Ras guanyl-releasing protein 3 (Homo sapiens, UniProt Q8IV61); test: Displacement of [3H]PDBu from full length MBP-tagged human RasGRP3 expressed in Escherichia coli BL21 (DE3) after 5 mins by scintillation counting
T1 sequence (Q8IV61 whole entry): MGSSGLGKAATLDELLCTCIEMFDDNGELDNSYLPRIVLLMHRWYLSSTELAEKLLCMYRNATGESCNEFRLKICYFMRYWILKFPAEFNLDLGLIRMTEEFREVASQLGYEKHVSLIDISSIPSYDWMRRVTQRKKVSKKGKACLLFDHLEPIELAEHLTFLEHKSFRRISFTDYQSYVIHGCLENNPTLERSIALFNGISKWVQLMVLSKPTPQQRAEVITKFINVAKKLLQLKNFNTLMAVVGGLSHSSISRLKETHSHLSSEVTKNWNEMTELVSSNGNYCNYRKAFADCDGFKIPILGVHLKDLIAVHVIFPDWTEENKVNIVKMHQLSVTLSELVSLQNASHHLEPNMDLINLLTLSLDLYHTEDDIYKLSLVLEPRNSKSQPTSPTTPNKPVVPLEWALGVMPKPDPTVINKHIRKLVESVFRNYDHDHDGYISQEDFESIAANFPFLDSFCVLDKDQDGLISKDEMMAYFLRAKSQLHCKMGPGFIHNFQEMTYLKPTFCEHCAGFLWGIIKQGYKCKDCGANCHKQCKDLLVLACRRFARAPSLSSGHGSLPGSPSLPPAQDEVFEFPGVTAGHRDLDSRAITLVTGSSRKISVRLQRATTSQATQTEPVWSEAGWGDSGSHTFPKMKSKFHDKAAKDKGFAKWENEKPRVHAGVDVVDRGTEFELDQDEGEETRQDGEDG
Procedure, shortened: (§1)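 Competition of [3H]PDBu binding by polyethylene glycol precipitation, with 100 µg/ml phosphatidylserine and ≤0.003% Triton X-100, 5 min at 37 °C. Proteins: full-length purified human PKCα, PKCε; full-length RasGRP1; MBP-RasGRP3 from E. coli BL21(DE3) induced with 0.3 mM IPTG 6 h at room temperature. Ki mean ± SEM of ≥2 experiments, triplicate points.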

[2] = target: T2, RAS guanyl-releasing protein 1 (Homo sapiens) (UniProt O95267); test: Displacement of [3H]PDBu from full length MBP-tagged human RasGRP1 expressed in Escherichia coli BL21 (DE3) after 5 mins in presence of phosphatidylserine by scintillation counting; procedure, shortened: as §1
T2 sequence (whole entry): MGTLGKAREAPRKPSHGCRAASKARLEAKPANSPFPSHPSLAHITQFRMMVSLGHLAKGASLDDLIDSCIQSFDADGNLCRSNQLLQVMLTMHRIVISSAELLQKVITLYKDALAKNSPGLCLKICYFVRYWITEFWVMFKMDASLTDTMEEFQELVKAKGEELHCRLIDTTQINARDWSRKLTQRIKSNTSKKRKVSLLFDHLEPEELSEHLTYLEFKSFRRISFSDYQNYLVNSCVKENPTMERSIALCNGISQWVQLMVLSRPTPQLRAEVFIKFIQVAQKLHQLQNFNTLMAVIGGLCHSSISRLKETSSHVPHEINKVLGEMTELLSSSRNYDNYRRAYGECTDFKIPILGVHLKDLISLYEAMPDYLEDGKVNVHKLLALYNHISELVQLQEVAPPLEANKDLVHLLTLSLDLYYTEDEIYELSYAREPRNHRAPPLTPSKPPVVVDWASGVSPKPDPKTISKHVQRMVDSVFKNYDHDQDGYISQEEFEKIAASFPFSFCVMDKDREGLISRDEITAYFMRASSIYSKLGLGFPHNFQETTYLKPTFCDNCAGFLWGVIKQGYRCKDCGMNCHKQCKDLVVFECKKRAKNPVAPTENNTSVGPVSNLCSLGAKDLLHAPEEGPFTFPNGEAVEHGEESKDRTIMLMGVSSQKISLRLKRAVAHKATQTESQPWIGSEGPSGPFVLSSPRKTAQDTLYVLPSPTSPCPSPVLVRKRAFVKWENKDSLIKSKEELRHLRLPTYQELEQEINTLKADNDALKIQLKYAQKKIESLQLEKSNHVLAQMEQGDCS

[3] = target: Protein kinase C delta type (Homo sapiens, UniProt Q05655); test: Activation of PKCdelta in human Ramos cells expressing RasGRP3 assessed as phosphorylation at ser299 residues after 30 mins by immunoblot method; type: cell-based
Procedure, shortened: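 PKCδ activation read as phospho-S299 on western blots of lysates (50 µg protein, 10% SDS-PAGE, milk blocking, anti-PKCδS299 overnight). Cells: GFP-RasGRP1/3-transfected HEK293 or LNCaP, or Ramos, treated 30 min at 37 °C with half-log doses (maximum 10 µM), 1000 nM PMA or DMSO. Scanned intensities normalized to 1000 nM PMA; EC50 mean ± SEM, n = 3; values above 10 µM extrapolated.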

[4] = target: T1, Ras guanyl-releasing protein 3; test: Activation of GFP-tagged RasGRP3 (unknown origin) expressed in HEK293 cells assessed as ERK1/2 phosphorylation after 30 mins by immunoblot method; type: cell-based
Procedure, shortened: (§2)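 Cells expressing GFP-RasGRP1/3 (HEK293 or LNCaP, 48 h after plating, transfected; expression checked by fluorescence 24-48 h later) or Ramos with endogenous RasGRP3 treated with half-log increasing concentrations (max 10 µM), 1000 nM PMA or DMSO, 37 °C, 30 min, 5% CO2. RasGTP by Raf1 RBD bead pulldown and anti-Pan-Ras immunoblot; pERK by western blot. Band intensities normalized to 1000 nM PMA; EC50 from n = 3.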

[5] = target: T3, RAS guanyl-releasing protein 1 (Homo sapiens, UniProt O95267); test: Activation of GFP-tagged RasGRP1 (unknown origin) expressed in human LNCAP cells assessed as ERK1/2 phosphorylation after 30 mins by immunoblot method; type: cell-based; procedure, shortened: as §2
T3 sequence (O95267 whole entry): T2 sequence (whole entry)

[6] = target: T1, Ras guanyl-releasing protein 3; test: Activation of RasGRP3 in human Ramos cells assessed as ERK1/2 phosphorylation after 30 mins by immunoblot method; type: cell-based; procedure, shortened: as §2
Homo sapiens [7] = species on record: Homo sapiens; test: Selectivity ratio of EC50 for PKCdelta (unknown origin) expressed in HEK293 cells harboring GFP-tagged RasGRP1 to EC50 for GFP-tagged RasGRP1 (unknown origin) expressed in HEK293 cells; type: cell-based
Homo sapiens [8] = species on record: Homo sapiens; test: Selectivity ratio of EC50 for PKCdelta (unknown origin) expressed in human LNCAP cells harboring GFP-tagged RasGRP3 to EC50 for GFP-tagged RasGRP3 (unknown origin) expressed in human LNCAP cells; type: cell-based
Homo sapiens [9] = species on record: Homo sapiens; test: Selectivity ratio of EC50 for PKCdelta (unknown origin) expressed in human LNCAP cells harboring GFP-tagged RasGRP3 to EC50 for GFP-tagged RasGRP3 (unknown origin) expressed in human LNCAP cells assessed as ERK1/2 phosphorylation; type: cell-based

Chain of Protein kinase C delta type (Q05655 whole entry): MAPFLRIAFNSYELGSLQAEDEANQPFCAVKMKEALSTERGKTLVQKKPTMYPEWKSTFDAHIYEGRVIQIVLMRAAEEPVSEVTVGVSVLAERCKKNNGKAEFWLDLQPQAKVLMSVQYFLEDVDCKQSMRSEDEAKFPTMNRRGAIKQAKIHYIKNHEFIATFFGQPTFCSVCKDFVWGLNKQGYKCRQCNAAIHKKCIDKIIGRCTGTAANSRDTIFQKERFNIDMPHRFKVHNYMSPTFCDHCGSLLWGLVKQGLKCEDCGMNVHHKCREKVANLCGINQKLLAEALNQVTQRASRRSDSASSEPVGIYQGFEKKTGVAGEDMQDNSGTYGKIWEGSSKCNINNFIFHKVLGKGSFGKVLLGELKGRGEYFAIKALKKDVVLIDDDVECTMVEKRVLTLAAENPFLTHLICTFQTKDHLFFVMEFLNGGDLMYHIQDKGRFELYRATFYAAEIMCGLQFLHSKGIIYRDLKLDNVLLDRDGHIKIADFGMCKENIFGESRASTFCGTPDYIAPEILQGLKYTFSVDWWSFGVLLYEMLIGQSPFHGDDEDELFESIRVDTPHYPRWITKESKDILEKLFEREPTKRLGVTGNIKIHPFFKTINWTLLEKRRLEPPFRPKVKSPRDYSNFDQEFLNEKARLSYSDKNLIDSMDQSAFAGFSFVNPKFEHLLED

Ki [1]: 0.00175 µM
inhibition [2]: Active
EC50 [3]: 24.6 µM
EC50 [4]: 4.66 µM
EC50 [5]: 3.73 µM
EC50 [6]: 6.09 µM
Compound: Cn1cc(/C=C2\CC(CO)(COC(=O)C(C)(C)C)OC2=O)c2ccccc21 (centres undefined)
Ratio EC50 (Homo sapiens [7]): 14.7
Ratio EC50 (Homo sapiens [8]): 12.9
Ratio EC50 (Homo sapiens [9]): 2.8
